Activity calls are given as the source filed them. No cut-off for these calls is given here.
Legend:
LNCaP = experiment: Cytotoxicity against human LNCAP cells after 24 hrs by MTT assay; assay type: functional, cell-based
[1] = molecular target: T1, Androgen receptor (Homo sapiens) (UniProt P10275); experiment: Antagonist activity at AR (unknown origin) expressed in African green monkey COS7 cells at 7.5 uM after 24 hrs by dual luciferase reporter gene assay; assay type: cell-based
T1 sequence (whole entry): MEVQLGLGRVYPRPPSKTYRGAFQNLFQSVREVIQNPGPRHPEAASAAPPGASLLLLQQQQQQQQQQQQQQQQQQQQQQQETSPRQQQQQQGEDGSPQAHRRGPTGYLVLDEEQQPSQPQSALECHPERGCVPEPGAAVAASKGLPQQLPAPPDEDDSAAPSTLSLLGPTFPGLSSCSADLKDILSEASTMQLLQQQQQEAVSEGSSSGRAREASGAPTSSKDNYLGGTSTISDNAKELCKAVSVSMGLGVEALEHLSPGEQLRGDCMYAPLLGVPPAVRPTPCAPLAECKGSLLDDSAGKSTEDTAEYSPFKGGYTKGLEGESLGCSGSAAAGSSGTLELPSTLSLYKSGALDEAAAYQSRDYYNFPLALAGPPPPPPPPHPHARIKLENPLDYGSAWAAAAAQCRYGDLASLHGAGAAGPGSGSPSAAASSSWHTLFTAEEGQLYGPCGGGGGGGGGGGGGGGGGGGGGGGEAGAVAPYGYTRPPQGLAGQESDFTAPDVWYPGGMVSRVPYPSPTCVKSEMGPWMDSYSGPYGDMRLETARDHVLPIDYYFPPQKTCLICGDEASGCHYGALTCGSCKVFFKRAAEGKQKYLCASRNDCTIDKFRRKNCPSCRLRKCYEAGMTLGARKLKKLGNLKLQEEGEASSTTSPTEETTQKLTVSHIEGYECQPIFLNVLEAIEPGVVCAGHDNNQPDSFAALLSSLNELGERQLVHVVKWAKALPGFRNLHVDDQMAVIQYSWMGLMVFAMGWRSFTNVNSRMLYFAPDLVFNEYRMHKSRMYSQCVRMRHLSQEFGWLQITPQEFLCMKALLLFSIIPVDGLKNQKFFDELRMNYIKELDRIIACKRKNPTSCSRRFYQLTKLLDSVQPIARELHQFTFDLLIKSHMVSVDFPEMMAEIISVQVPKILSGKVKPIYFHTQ
Summary of the method: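 Cos7 cells (AR-negative) transiently transfected for 8 h with pARE-E1B-LUC reporter plus pCR3.1.AR expression vector. Then in complete medium, treated with compound at 7.5 μM for 24 h; bicalutamide 3 μM as positive control. Luciferase normalized to pRL-SV40 internal control, expressed as RLU relative to control = 100%.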

PC-3 = experiment: Cytotoxicity against human PC3 cells after 24 hrs by MTT assay; assay type: functional, cell-based; conditions: PC-3, 24 h
DU-145 = experiment: Cytotoxicity against human DU145 cells after 24 hrs by MTT assay; assay type: functional, cell-based; conditions: DU-145, 24 h
Rattus norvegicus [2] = experiment: Anti-androgenic activity in citral-induced prostatic hyperplasia Sprague-Dawley rat model assessed as prostate weight at 10 mg/kg, po administered once daily coadministered with citral for 21 days measured 24 hrs last post dose (reference value: 100%); assay type: functional
Summary of the method: (§1)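 Adult male Sprague-Dawley rats (250-280 g, n = 5), citral 100 mg/kg orally once daily for 28 days. From day 8, compound or flutamide at 10 mg/kg orally once daily for the remaining 21 days. Prostate weight is expressed relative to the citral group (100%). Prostates fixed in 10% formalin; 5 μ sections stained with H&E, examined by light microscopy.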

Rattus norvegicus [3] = experiment: Toxicity in citral-induced prostatic hyperplasia Sprague-Dawley rat model assessed as effect on seminal vesicle weight at 10 mg/kg, po administered once daily coadministered with citral for 21 days measured 24 hrs last post dose; assay type: organism-based; conditions: in vivo
Rattus norvegicus [4] = experiment: Toxicity in citral-induced prostatic hyperplasia Sprague-Dawley rat model assessed as effect on testis weight at 10 mg/kg, po administered once daily coadministered with citral for 21 days measured 24 hrs last post dose; assay type: organism-based; conditions: in vivo
Rattus norvegicus [5] = experiment: Toxicity in citral-induced prostatic hyperplasia Sprague-Dawley rat model assessed as effect on epididymis weight at 10 mg/kg, po administered once daily coadministered with citral for 21 days measured 24 hrs last post dose; assay type: organism-based; conditions: in vivo
Rattus norvegicus [6] = experiment: Anti-androgenic activity in citral-induced prostatic hyperplasia Sprague-Dawley rat model assessed increase in distinction between stromal and acinar compartments at 10 mg/kg, po administered once daily coadministered with citral for 21 days measured 24 hrs last post dose by hematoxyline and eosin stainig based light microscopic analysis; assay type: functional, organism-based; summary of the method: as §1
Mus musculus [7] = experiment: Anti-depressant like activity in Swiss albino mouse assessed as reduction in immobility time at 20 mg/kg, po administered 60 mins prior to test measured for 5 mins by forced swim test relative to control; assay type: functional; set-up: scale not given: the % may be the effect or the level left
Summary of the method: (§2)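 Male Swiss albino mice (20-25 g); compound 20 mg/kg, imipramine 60 mg/kg or fluoxetine 20 mg/kg given orally in 1% gum acacia (10 mL/kg). After 60 min: 15 min pre-swim in a water cylinder (10 cm depth, 25 ± 1 °C), then retest at 24 h. Immobility recorded for 5 min after 1 min acclimatization; N = 7-9, mean ± SEM, unpaired t-test.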

Mus musculus [8] = experiment: Anti-depressant like activity in Swiss albino mouse assessed as reduction in immobility time at 60 mg/kg, po administered 60 mins prior to test measured for 5 mins by forced swim test relative to control; assay type: functional; set-up: scale not given: the % may be the effect or the level left; summary of the method: as §2
Mus musculus [9] = experiment: Anti-depressant like activity in Swiss albino mouse assessed as reduction in immobility time at 60 mg/kg, po measured for 5 mins by tail suspension test; assay type: functional, organism-based
Summary of the method: (§3)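 Male Swiss albino mice dosed orally in 1% gum acacia; imipramine as standard. Each mouse suspended by the tail with tape to a horizontal bar 60 cm above the table. Immobility (no limb or body movement other than respiration) recorded for 5 min after 1 min acclimatization; N = 5.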

Mus musculus [10] = experiment: Anti-depressant like activity in Swiss albino mouse assessed as reduction in immobility time at 20 mg/kg, po measured for 5 mins by tail suspension test; assay type: functional, organism-based; summary of the method: as §3
Mus musculus [11] = experiment: Toxicity in Swiss albino mouse assessed as effect on locomotor activity at 20 mg/kg, po measured at 5 mins interval for 90 mins by open field test; assay type: organism-based; conditions: in vivo
Summary of the method: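 Male Swiss albino mice in an activity chamber, infrared beam-break counting over 24 intervals of 5 min (120 min). Oral dosing after the 6th interval; six animals per group.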

Mus musculus [12] = experiment: Toxicity in Swiss albino mouse assessed as latency time to fall at 20 mg/kg, po measured at 1 hr interval for 4 hrs by rotarod test; assay type: organism-based; conditions: in vivo
Summary of the method: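 Mice trained on the rotarod (5 to 10 rpm), 2 min trials, 3 per day for two days. On day 3, tested before oral dosing and at 1, 2, 3 and 4 h after, recording latency to fall.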

[13] = molecular target: T2, Alpha-1A adrenergic receptor (Homo sapiens) (UniProt P35348); experiment: Antagonist activity at recombinant human alpha1a adrenergic receptor expressed in human Chem1 cell membrane assessed as reduction in ephinephrine-induced calcium mobilization at 1 uM by fluoforte dye based fluorescence assay relative to ephinephrine; assay type: functional
T2 sequence (whole entry): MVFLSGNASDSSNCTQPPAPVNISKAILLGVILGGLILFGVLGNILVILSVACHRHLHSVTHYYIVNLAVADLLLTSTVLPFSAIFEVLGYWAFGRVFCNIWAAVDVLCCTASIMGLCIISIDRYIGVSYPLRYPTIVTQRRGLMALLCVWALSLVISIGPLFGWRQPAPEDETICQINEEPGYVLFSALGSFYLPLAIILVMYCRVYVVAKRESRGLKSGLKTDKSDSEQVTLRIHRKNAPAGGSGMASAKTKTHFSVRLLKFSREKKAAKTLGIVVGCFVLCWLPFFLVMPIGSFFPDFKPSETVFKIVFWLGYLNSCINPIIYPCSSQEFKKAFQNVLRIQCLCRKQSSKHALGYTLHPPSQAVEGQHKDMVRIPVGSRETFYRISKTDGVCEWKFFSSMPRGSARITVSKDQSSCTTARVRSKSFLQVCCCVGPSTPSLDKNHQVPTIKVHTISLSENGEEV
Summary of the method: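 α1A-adrenergic receptor-expressing Chem-1 cells, 4 x 10^4/well overnight, loaded with FluoForte calcium dye 45 min at 37 °C then 15 min at room temperature. Compounds at 1 μM; epinephrine 20 μM added at 10 s; tamsulosin 100 nM and 1 μM as reference. Fluorescence (ex 490/em 525 nm) read for 180 s as RFU.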

O=[N+]([O-])c1cc(C(F)(F)F)ccc1N1CCN(CCCN2CCN(c3ccc(C(F)(F)F)cc3[N+](=O)[O-])CC2)CC1
EC50 (LNCaP): 12.2 µM | Activity [1]: Active | EC50 (PC-3): > 80 µM | EC50 (DU-145): 76.5 µM | Activity (Rattus norvegicus [2]): 51.7% | Activity (Rattus norvegicus [3]): Non-Toxic | Activity (Rattus norvegicus [4]): Non-Toxic | Activity (Rattus norvegicus [5]): Non-Toxic | Activity (Rattus norvegicus [6]): Active | Activity (Mus musculus [7]): 25.71%

c1ccc(N2CCN(CCN3CCN(c4ccccn4)CC3)CC2)nc1
EC50 (LNCaP): 12.4 µM | EC50 (PC-3): > 80 µM | EC50 (DU-145): > 80 µM | Activity (Rattus norvegicus [2]): 44% | Activity (Rattus norvegicus [3]): Non-Toxic | Activity (Rattus norvegicus [4]): Non-Toxic | Activity (Rattus norvegicus [5]): Non-Toxic | Activity (Rattus norvegicus [6]): Active | Activity (Mus musculus [7]): 16.95%

O=[N+]([O-])c1ccc(N2CCN(CCCN3CCN(c4ccc([N+](=O)[O-])cc4C(F)(F)F)CC3)CC2)c(C(F)(F)F)c1
EC50 (LNCaP): 55.5 µM

O=[N+]([O-])c1cc(C(F)(F)F)ccc1N1CCN(CCN2CCN(c3ccc(C(F)(F)F)cc3[N+](=O)[O-])CC2)CC1
EC50 (LNCaP): 63.2 µM

CN(C)CCCN1c2ccccc2CCc2ccccc21 [IMIPRAMINE]
Activity (Mus musculus [8]): 40.39% | Activity (Mus musculus [9]): Active

O=[N+]([O-])c1ccc(N2CCN(CCN3CCN(c4ccc([N+](=O)[O-])cc4)CC3)CC2)cc1
EC50 (LNCaP): 25.2 µM

COc1ccccc1N1CCN(CCN2CCN(c3ccc(F)cc3)CC2)CC1
EC50 (LNCaP): 78.7 µM

COc1ccccc1N1CCN(CCN2CCN(c3ccc([N+](=O)[O-])cc3)CC2)CC1
EC50 (LNCaP): 46.5 µM

O=[N+]([O-])c1ccc(N2CCN(CCN3CCN(c4ccc([N+](=O)[O-])cc4C(F)(F)F)CC3)CC2)c(C(F)(F)F)c1
EC50 (LNCaP): 72.2 µM

O=[N+]([O-])c1ccc(N2CCN(CCCN3CCN(c4ccc([N+](=O)[O-])cc4)CC3)CC2)cc1
EC50 (LNCaP): 11.8 µM | EC50 (PC-3): > 80 µM | EC50 (DU-145): > 80 µM | Activity (Rattus norvegicus [2]): 29% | Activity (Rattus norvegicus [3]): Non-Toxic | Activity (Rattus norvegicus [4]): Non-Toxic | Activity (Rattus norvegicus [5]): Non-Toxic | Activity (Rattus norvegicus [6]): Active | Activity (Mus musculus [7]): 69.74% | Activity (Mus musculus [10]): Active | Activity (Mus musculus [11]): Non-Toxic | Time (Mus musculus [12]): 120 s

CC(C)C(=O)Nc1ccc([N+](=O)[O-])c(C(F)(F)F)c1 [FLUTAMIDE]
EC50 (LNCaP): 7 µM | Activity (Rattus norvegicus [2]): 58.8%

Fc1ccc(N2CCN(CCN3CCN(c4ccc(F)cc4)CC3)CC2)cc1
EC50 (LNCaP): 71.2 µM

CNCCC(Oc1ccc(C(F)(F)F)cc1)c1ccccc1 (stereo not drawn) [FLUOXETINE]
Activity (Mus musculus [7]): 75.35%

Fc1ccccc1N1CCN(CCCN2CCN(c3ccccc3F)CC2)CC1
EC50 (LNCaP): 10.4 µM | EC50 (PC-3): > 80 µM | EC50 (DU-145): > 80 µM | Activity (Rattus norvegicus [2]): 37% | Activity (Rattus norvegicus [3]): Non-Toxic | Activity (Rattus norvegicus [4]): Non-Toxic | Activity (Rattus norvegicus [5]): Non-Toxic | Activity (Rattus norvegicus [6]): Active | Activity (Mus musculus [7]): 20.86%

Fc1ccc(N2CCN(CCCN3CCN(c4ccc(F)cc4)CC3)CC2)cc1
EC50 (LNCaP): 49.2 µM

CCOc1ccccc1OCCN[C@H](C)Cc1ccc(OC)c(S(N)(=O)=O)c1
fold change (FC) [13]: 1.6

COc1ccccc1N1CCN(CCN2CCN(c3ccccc3OC)CC2)CC1
EC50 (LNCaP): 40 µM

Fc1ccccc1N1CCN(CCN2CCN(c3ccccc3F)CC2)CC1
EC50 (LNCaP): 40 µM

O=[N+]([O-])c1ccc(N2CCN(CCN3CCN(c4ccc(F)cc4)CC3)CC2)cc1
EC50 (LNCaP): 77.9 µM

Fc1ccc(N2CCN(CCN3CCN(c4ccccc4F)CC3)CC2)cc1
EC50 (LNCaP): 68 µM
